Experimental data reported in ChEMBL document CHEMBL1649286, “ACHN-490, a neoglycoside with potent in vitro activity against multidrug-resistant Klebsiella pneumoniae isolates” (2009).
Values after ≈ are worked out from the molar mass of the structure shown.

Assays:
Assay type in all cases: functional
Klebsiella pneumoniae [1] = experiment: Antimicrobial activity against multidrug-resistant Klebsiella pneumoniae isolates by microdilution method
In short: (§1)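 Broth microdilution MICs following CLSI, in cation-adjusted Mueller-Hinton broth, using custom-made panels that include piperacillin-tazobactam. Tested against 102 multidrug-resistant clinical Klebsiella pneumoniae isolates, a subset of 25 of which produce KPC carbapenemase. Cephalosporin-clavulanate combinations use clavulanate at a constant 4 mg/liter. Susceptible and resistant categories are assigned by CLSI criteria.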

Klebsiella pneumoniae [2] = experiment: Antimicrobial activity against beta lactamase KPC-producing Klebsiella pneumoniae isolates by microdilution method
In short: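 Broth microdilution MICs following CLSI, in cation-adjusted Mueller-Hinton broth, using custom-made panels that include piperacillin-tazobactam. Cephalosporin-clavulanate combinations use clavulanate at a constant 4 mg/liter. Susceptible and resistant categories are assigned by CLSI criteria.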

Klebsiella pneumoniae [3] = experiment: Antimicrobial activity against multidrug-resistant Klebsiella pneumoniae isolates assessed as susceptible isolates by microdilution method; in short: as §1
Klebsiella pneumoniae [4] = experiment: Antimicrobial activity against beta lactamase KPC-producing Klebsiella pneumoniae isolates assessed as susceptible isolates by microdilution method
In short: (§2)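 Broth microdilution in cation-adjusted Mueller-Hinton broth following CLSI criteria, using customized panels that included piperacillin-tazobactam. MICs were read as the endpoint, and susceptibility was categorized by CLSI criteria.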

Klebsiella pneumoniae [5] = experiment: Antimicrobial activity against multidrug-resistant Klebsiella pneumoniae isolates assessed as resistance isolates by microdilution method; in short: as §1
Klebsiella pneumoniae [6] = experiment: Antimicrobial activity against beta lactamase KPC-producing Klebsiella pneumoniae isolates assessed as resistance isolates by microdilution method; in short: as §1
Klebsiella pneumoniae [7] = experiment: Antimicrobial activity against beta lactamase KPC-producing Klebsiella pneumoniae isolates by microdilution method in presence of beta-lactamase inhibitor Tazobactam
In short: as §2, with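 “piperacillin-tazobactam. The 25 clinical KPC-producing K. pneumoniae isolates belong to a set of 102 multidrug-resistant strains.” for “piperacillin-tazobactam.”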

Klebsiella pneumoniae [8] = experiment: Antimicrobial activity against multidrug-resistant Klebsiella pneumoniae isolates assessed as susceptible isolates by microdilution method in presence of beta-lactamase inhibitor Tazobactam; in short: as §1
Klebsiella pneumoniae [9] = experiment: Antimicrobial activity against beta lactamase KPC-producing Klebsiella pneumoniae isolates assessed as susceptible isolates by microdilution method in presence of beta-lactamase inhibitor Tazobactam
In short: as §2, with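 “piperacillin-tazobactam. The 25 clinical KPC-producing K. pneumoniae isolates belong to a set of 102 multidrug-resistant strains.” for “piperacillin-tazobactam.”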

Escherichia coli = experiment: Antimicrobial activity against Escherichia coli ATCC 25922 by microdilution method
Pseudomonas aeruginosa = experiment: Antimicrobial activity against Pseudomonas aeruginosa ATCC 27853 by microdilution method
Klebsiella pneumoniae [10] = experiment: Antimicrobial activity against Klebsiella pneumoniae ATCC 700603 by microdilution method

Question: What does the source list for `NCC[C@H](O)C(=O)N[C@@H]1C[C@H](N)[C@@H](O[C@H]2O[C@H](CN)[C@@H](O)[C@H](O)[C@H]2O)[C@H](O)[C@H]1O[C@H]1O[C@H](CO)[C@@H](O)[C@H](N)[C@H]1O` [AMIKACIN]?
Answer: MIC50 (Klebsiella pneumoniae [1]): 2 µg/mL (≈ 3.42 µM); MIC90 (Klebsiella pneumoniae [1]): 32 µg/mL (≈ 54.6 µM); MIC50 (Klebsiella pneumoniae [2]): 32 µg/mL (≈ 54.6 µM); MIC90 (Klebsiella pneumoniae [2]): 32 µg/mL (≈ 54.6 µM); Activity (Klebsiella pneumoniae [3]): 78.4%; Activity (Klebsiella pneumoniae [4]): 48%; Activity (Klebsiella pneumoniae [5]): 4.9%; Activity (Klebsiella pneumoniae [6]): 0%

Question: For `NCC[C@H](O)C(=O)N[C@@H]1C[C@H](N)[C@@H](O[C@H]2O[C@H](CN)CC[C@H]2N)[C@H](O)[C@H]1O[C@H]1O[C@H](CO)[C@@H](O)[C@H](N)[C@H]1O` [ARBEKACIN], which MIC50 (Klebsiella pneumoniae [1]) is on record?
Answer: Its MIC50 is 4 µg/mL (≈ 7.24 µM).

Question: What about the MIC90 (Klebsiella pneumoniae [1]) of the same compound?
Answer: The MIC90 was 16 µg/mL (≈ 29 µM).

Question: And the MIC50 (Klebsiella pneumoniae [2])?
Answer: Its MIC50 is 8 µg/mL (≈ 14.5 µM).

Question: What about the MIC90 (Klebsiella pneumoniae [2]) of the same compound?
Answer: Its MIC90 is 16 µg/mL (≈ 29 µM).

Question: Which results are given for `CC(C)(O/N=C(\C(=O)N[C@@H]1C(=O)N2C(C(=O)[O-])=C(C[n+]3ccccc3)CS[C@H]12)c1csc(N)n1)C(=O)O` [CEFTAZIDIME]?
Answer: MIC50 (Klebsiella pneumoniae [1]): > 32 µg/mL; MIC90 (Klebsiella pneumoniae [1]): > 32 µg/mL; MIC50 (Klebsiella pneumoniae [2]): > 32 µg/mL; MIC90 (Klebsiella pneumoniae [2]): > 32 µg/mL; Activity (Klebsiella pneumoniae [3]): 9.8%; Activity (Klebsiella pneumoniae [4]): 0%

Question: Which MIC50 (Klebsiella pneumoniae [1]) does the source give for `NC[C@@H]1O[C@H](O[C@H]2[C@@H](O)[C@H](O[C@@H]3[C@@H](O)[C@H](N)C[C@H](N)[C@H]3O[C@H]3O[C@H](CN)[C@@H](O)[C@H](O)[C@H]3N)O[C@@H]2CO)[C@H](N)[C@@H](O)[C@@H]1O` [FRAMYCETIN] here?
Answer: Its MIC50 is 2 µg/mL (≈ 3.25 µM).

Question: And the MIC90 (Klebsiella pneumoniae [1])?
Answer: The MIC90 was 32 µg/mL (≈ 52.1 µM).

Question: What about the MIC50 (Klebsiella pneumoniae [2]) of the same compound?
Answer: Its MIC50 is 2 µg/mL (≈ 3.25 µM).

Question: What about the MIC90 (Klebsiella pneumoniae [2]) of the same compound?
Answer: Its MIC90 is 32 µg/mL (≈ 52.1 µM).

Question: For `C[C@@H](O)[C@H]1C(=O)N2C(C(=O)O)=C(SCCNC=N)C[C@H]12` [IMIPENEM ANHYDROUS], which MIC50 (Klebsiella pneumoniae [1]) is on record?
Answer: Its MIC50 is 0.5 µg/mL (≈ 1.67 µM).

Question: And the MIC90 (Klebsiella pneumoniae [1])?
Answer: The MIC90 was 8 µg/mL (≈ 26.7 µM).

Question: And the MIC50 (Klebsiella pneumoniae [2])?
Answer: Its MIC50 is 8 µg/mL (≈ 26.7 µM).

Question: What about the MIC90 (Klebsiella pneumoniae [2]) of the same compound?
Answer: Its MIC90 is > 16 µg/mL.

Question: And the Activity (Klebsiella pneumoniae [3])?
Answer: The Activity was 75.5%.

Question: What about the Activity (Klebsiella pneumoniae [4]) of the same compound?
Answer: Its Activity is 12%.

Question: `CCN1CCN(C(=O)N[C@@H](C(=O)N[C@@H]2C(=O)N3[C@@H]2SC(C)(C)[C@@H]3C(=O)O)c2ccccc2)C(=O)C1=O` [PIPERACILLIN] was tested. Which MIC50 (Klebsiella pneumoniae [7]) did it give?
Answer: The MIC50 was > 64 µg/mL.

Question: What about the MIC90 (Klebsiella pneumoniae [7]) of the same compound?
Answer: The MIC90 was > 64 µg/mL.

Question: What about the Activity (Klebsiella pneumoniae [8]) of the same compound?
Answer: The Activity was 38.2%.

Question: And the Activity (Klebsiella pneumoniae [9])?
Answer: Its Activity is 0%.

Question: With `CN[C@@H]1[C@@H](O)[C@@H](O[C@@H]2[C@@H](O)[C@H](O[C@H]3OC(CNCCO)=CC[C@H]3N)[C@@H](N)C[C@H]2NC(=O)[C@@H](O)CCN)OC[C@]1(C)O` [PLAZOMICIN] as the compound, how does the MIC50 (Klebsiella pneumoniae [1]) read?
Answer: The MIC50 was 0.5 µg/mL (≈ 0.844 µM).

Question: What about the MIC90 (Klebsiella pneumoniae [1]) of the same compound?
Answer: Its MIC90 is 1 µg/mL (≈ 1.69 µM).

Question: And the MIC50 (Klebsiella pneumoniae [2])?
Answer: The MIC50 was 0.5 µg/mL (≈ 0.844 µM).

Question: And the MIC90 (Klebsiella pneumoniae [2])?
Answer: The MIC90 was 1 µg/mL (≈ 1.69 µM).

Question: What about the MIC (Escherichia coli) of the same compound?
Answer: Its MIC is 0.5 µg/mL (≈ 0.844 µM).

Question: And the MIC (Pseudomonas aeruginosa)?
Answer: Its MIC is 4 µg/mL (≈ 6.75 µM).

Question: And the MIC (Klebsiella pneumoniae [10])?
Answer: The MIC was 0.25 µg/mL (≈ 0.422 µM).

Question: Which MIC50 (Klebsiella pneumoniae [1]) does the source give for `CN(C)c1cc(NC(=O)CNC(C)(C)C)c(O)c2c1C[C@H]1C[C@H]3[C@H](N(C)C)C(O)=C(C(N)=O)C(=O)[C@@]3(O)C(O)=C1C2=O` [TIGECYCLINE] here?
Answer: The MIC50 was 1 µg/mL (≈ 1.71 µM).

Question: And the MIC90 (Klebsiella pneumoniae [1])?
Answer: The MIC90 was 2 µg/mL (≈ 3.41 µM).

Question: And the MIC50 (Klebsiella pneumoniae [2])?
Answer: The MIC50 was 1 µg/mL (≈ 1.71 µM).

Question: What about the MIC90 (Klebsiella pneumoniae [2]) of the same compound?
Answer: Its MIC90 is 2 µg/mL (≈ 3.41 µM).

Question: What about the Activity (Klebsiella pneumoniae [3]) of the same compound?
Answer: Its Activity is 90.2%.

Question: What about the Activity (Klebsiella pneumoniae [4]) of the same compound?
Answer: Its Activity is 96%.

Question: Which results are given for `NC[C@H]1O[C@H](O[C@H]2[C@H](O)[C@@H](O[C@H]3O[C@H](CO)[C@@H](O)[C@H](N)[C@H]3O)[C@H](N)C[C@@H]2N)[C@H](N)C[C@@H]1O` [TOBRAMYCIN]?
Answer: MIC50 (Klebsiella pneumoniae [1]): 32 µg/mL (≈ 68.4 µM); MIC50 (Klebsiella pneumoniae [2]): 32 µg/mL (≈ 68.4 µM); MIC90 (Klebsiella pneumoniae [2]): ≥ 64 µg/mL; Activity (Klebsiella pneumoniae [3]): 10.8%; Activity (Klebsiella pneumoniae [4]): 8%; Activity (Klebsiella pneumoniae [5]): 76.5%; Activity (Klebsiella pneumoniae [6]): 92%

Question: Which MIC50 (Klebsiella pneumoniae [1]) does the source give for GENTAMICIN here?
Answer: Its MIC50 is 8 µg/mL.

Question: What about the MIC90 (Klebsiella pneumoniae [1]) of the same compound?
Answer: The MIC90 was > 64 µg/mL.

Question: And the MIC50 (Klebsiella pneumoniae [2])?
Answer: The MIC50 was 8 µg/mL.

Question: What about the MIC90 (Klebsiella pneumoniae [2]) of the same compound?
Answer: Its MIC90 is 16 µg/mL.

Question: And the Activity (Klebsiella pneumoniae [3])?
Answer: Its Activity is 25.5%.

Question: And the Activity (Klebsiella pneumoniae [4])?
Answer: Its Activity is 44%.

Question: And the Activity (Klebsiella pneumoniae [5])?
Answer: Its Activity is 39.2%.

Question: And the Activity (Klebsiella pneumoniae [6])?
Answer: The Activity was 12%.
